# Assay results gathered from unrelated publications.
# JAK2: Tyrosine-protein kinase JAK2 (JAK2, Homo sapiens, UniProt O60674)
# JAK2 JH1: Tyrosine-protein kinase JAK2, JH1 (JAK2, Homo sapiens, UniProt O60674)
Structure (SMILES),target,effect on,mode,technique,tested at,quantity,value
O=C(NCCCNc1nc(Nc2cccc(NC(=O)N3CCCC3)c2)ncc1Br)C1CCC1,JAK2,enzyme activity,inhibitor,radiometric,1 µM,remaining activity,10%
CC(C)c1ccc(NC(=O)c2cccs2)c(-c2nc3ccccc3[nH]c2=O)c1,JAK2,enzyme activity,inhibitor,,1 µM,activity vs control,123%
CS(=O)(=O)c1cc(C2(NC(=O)c3cncc4c3cnn4-c3ccc(F)cc3)CC2)ccn1,JAK2 JH1,cell-free assay,,competition with immobilised ligand,1 µM,remaining binding,100%
COc1cc2ncnc(Nc3ccc(Oc4ccccc4)c(C)c3C)c2cc1OC,JAK2,enzyme activity,inhibitor,,1 µM,inhibition,3%
CNC(=O)c1cc(Oc2ccc(NC(=O)Nc3ccc(Cl)c(C(F)(F)F)c3)cc2)ccn1,JAK2,cell-free assay,,,0.5 µM,remaining signal,98.2%
C[C@@H]1CCN(c2nccc(-c3cnn4ncccc34)n2)C1,JAK2 JH1,cell-free assay,,,1 µM,remaining signal,90%
O=C(NCCCNc1nc(Nc2cccc(NC(=O)N3CCCC3)c2)ncc1I)c1cccs1,JAK2,enzyme activity,inhibitor,radiometric,1 µM,remaining activity,6%
CCS(=O)(=O)c1cc2cc(C[C@](O)(CC(C)(C)c3ccc(F)cc3C(N)=O)C(F)(F)F)[nH]c2cn1,JAK2 JH1,cell-free assay,,competition with immobilised ligand,1 µM,remaining binding,53%
FC(F)(F)Oc1cccc(-c2cnc3ccc(-c4ccncc4)nn23)c1,JAK2,enzyme activity,inhibitor,radiometric,1 µM,activity vs control,74%
COCCOc1nc(-c2ccc(Cl)nc2)nc2c1CN(C(=O)c1ncn3ccccc13)CC2,JAK2 JH1,cell-free assay,,competition with immobilised ligand,0.1 µM,remaining binding,100%
C=CC(=O)Nc1cc(Nc2nccc(Nc3cc(Cl)c(F)cc3C(C)(C)O)n2)c(OC)cc1N1CC[C@@H](N(C)C)C1,JAK2,enzyme activity,inhibitor,,1 µM,inhibition,2%
Cc1nn(CC(F)(F)F)cc1Nc1ncc(Br)c(NCCc2cnc[nH]2)n1,JAK2,enzyme activity,inhibitor,radiometric,1 µM,remaining activity,106%
COc1cc2ncnc(Nc3ccc(Oc4ccccc4)cc3C)c2cc1OC,"Tyrosine-protein kinase JAK2, JH1 (JAK2, Homo sapiens, UniProt O60674, V617F)",enzyme activity,inhibitor,,1 µM,inhibition,-11%
COc1cc2nccc(Oc3ccc(NC(=O)c4c5n(n(-c6ccc(F)cc6)c4=O)CCCC5)cc3)c2cc1OC,JAK2,enzyme activity,inhibitor,,0.1 µM,inhibition,10%
CNC(=O)c1ccc(Nc2ncc(C(F)(F)F)c(NCc3nccnc3N(C)S(C)(=O)=O)n2)cc1,JAK2,binding,,competition with immobilised ligand,1 µM,remaining binding,4.8%
CC(C)(C)c1nc2c3cc[nH]c(=O)c3c3cc(F)ccc3c2[nH]1,JAK2,cell-free assay,,,0.5 µM,remaining signal,1.37%
CCOc1cc(-c2nncn2C)ccc1Nc1ncc2cc(C)nc(NCC(C)(C)C)c2n1,JAK2,enzyme activity,inhibitor,FRET,1 µM,inhibition,< 15%
NS(=O)(=O)c1cc(NC(=O)C2(c3ccccc3Cl)CC2)ccc1Oc1cccc(Cl)c1,JAK2 JH1,cell-free assay,,competition with immobilised ligand,1 µM,remaining binding,100%
Cc1nn(CC(F)(F)F)cc1Nc1ncc(Br)c(NCCCNC(=O)C2CCC2)n1,JAK2,enzyme activity,inhibitor,radiometric,1 µM,remaining activity,67%
